Measurements published in ChEMBL document CHEMBL2150951, “Studies on the antimicrobial properties of N-acylated ciprofloxacins” (2012).
≈ marks a conversion by molar mass, not a printed value. Calls of active or inactive are those of the source. No cut-off for these calls is given here.

How the values were obtained:
[1] = Antibacterial activity against Bartonella henselae Houston-1 infected in human HMEC1 cells assessed as intracellular bacterial load at 0.1 ug/mL incubated for 96 hrs followed by compound washout measured after 7 days relative to control; type: functional, Bartonella henselae str. Houston-1
Method in brief: (§1)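 HMEC-1 cells grown in MCDB131 with 10% FBS, EGF and hydrocortisone were infected with B. henselae Houston-1 at MOI 100 for 4 h. Extracellular bacteria were killed with gentamicin (200 µg/ml, 1 h), then compound was added at 0.1 or 1.0 µg/ml for 96 h. After washing, cells were lysed with 0.1% saponin and lysates plated on chocolate agar for 7 days. CFU are given as a percentage of the media-only control.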

[2] = tested on: Staphylococcus aureus; experiment: Antibacterial activity against methicillin-susceptible Staphylococcus aureus SH1000 at MIC by serial dilution method; type: functional
Method in brief: (§2)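 Tryptic soy agar contained compound at 1x, 1.5x, 2.0x or 2.5x the measured MSSA MIC. Cells from 1 ml of an overnight MSSA broth culture were pelleted, resuspended in 100 µl TSB and spread with glass beads. Inoculum cfu was counted by serial dilution onto drug-free agar. Total colonies from at least 3 replicates are reported; frequency is colonies divided by total inoculum.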

[3] = tested on: Staphylococcus aureus; experiment: Antibacterial activity against methicillin-resistant Staphylococcus aureus isolate CBD 635 at 50 ug per disc by Kirby-Bauer disc diffusion assay; type: functional; details: read-out: DIZ
Method in brief: (§3)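 Kirby-Bauer disk diffusion with 50 µg compound per 6 mm paper disk. Organisms were grown and plated by an earlier method. The zone-of-inhibition diameter was recorded to the nearest mm and averaged over three independent experiments. No zone was reported as 6 mm, the disk diameter.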

[4] = tested on: Bacillus anthracis; experiment: Antibacterial activity against Bacillus anthracis sterne at 50 ug per disc by Kirby-Bauer disc diffusion assay; type: functional; details: read-out: DIZ; method in brief: as §3
[5] = tested on: Staphylococcus aureus; experiment: Antibacterial activity against methicillin-susceptible Staphylococcus aureus SH1000 at 2.5 fold MIC by serial dilution method; type: functional; method in brief: as §2
[6] = tested on: Staphylococcus aureus; experiment: Antibacterial activity against methicillin-susceptible Staphylococcus aureus SH1000 at 2 fold MIC by serial dilution method; type: functional; method in brief: as §2
[7] = tested on: Staphylococcus aureus; experiment: Antibacterial activity against methicillin-resistant Staphylococcus aureus isolate CBD 635; type: functional
Method in brief: (§4)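 MIC against S. aureus strains was run by an earlier published procedure, tested in triplicate. Values were averaged and expressed as µg/ml of compound.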

[8] = Antibacterial activity against Bartonella henselae ATCC 49882 at 20 ug per disc after 7 days by Kirby-Bauer disc diffusion assay; type: functional, Bartonella henselae str. Houston-1; details: ATCC 49882, 168 h, read-out: DIZ
Method in brief: (§5)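 Each paper disk was loaded with 20 µl of a 1 mg/ml solution, dried for 20 min and stored desiccated at 4 °C. Growth from 4-day plates was suspended in heart infusion broth to McFarland 2.0 and swabbed onto chocolate agar (heart infusion agar base with 5% bovine hemoglobin). Plates were incubated 1 week at 37 °C in 5% CO2. Zone diameter was read to the nearest mm, in triplicate and averaged.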

[9] = tested on: Bartonella quintana; experiment: Antibacterial activity against Bartonella quintana ATCC VR358 at 20 ug per disc after 7 days by Kirby-Bauer disc diffusion assay; type: functional; details: ATCC VR358, 168 h, read-out: DIZ; method in brief: as §5
[10] = tested on: Staphylococcus aureus; experiment: Antibacterial activity against methicillin-resistant Staphylococcus aureus ATCC 43300; type: functional; method in brief: as §4
[11] = Antibacterial activity against Bartonella henselae Houston-1 infected in human HMEC1 cells assessed as intracellular bacterial load at 1 ug/mL incubated for 96 hrs followed by compound washout measured after 7 days relative to control; type: functional, Bartonella henselae str. Houston-1; method in brief: as §1
[12] = tested on: Staphylococcus aureus; experiment: Antibacterial activity against methicillin-susceptible Staphylococcus aureus SH1000; type: functional
Method in brief: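 MIC in µg/ml, tested in triplicate and averaged, with ciprofloxacin as positive control.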

[13] = tested on: Escherichia coli; experiment: Antibacterial activity against Escherichia coli DH5alpha at 50 ug per disc by Kirby-Bauer disc diffusion assay; type: functional; details: DH5[alpha], read-out: DIZ
Method in brief: (§6)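 Disks carried 50 µg of compound. Zone diameter was measured to the nearest mm and averaged over three independent experiments. A value of 6 mm, the disk diameter, was recorded where no inhibition was seen.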

[14] = tested on: Enterococcus faecalis; experiment: Antibacterial activity against Enterococcus faecalis DS16 at 50 ug per disc by Kirby-Bauer disc diffusion assay; type: functional; details: read-out: DIZ; method in brief: as §6
[15] = tested on: Staphylococcus aureus; experiment: Antibacterial activity against methicillin-susceptible Staphylococcus aureus SH1000 at 1.5 fold MIC by serial dilution method; type: functional; method in brief: as §2
[16] = tested on: Bartonella elizabethae; experiment: Antibacterial activity against Bartonella elizabethae F9251 at 20 ug per disc after 7 days by Kirby-Bauer disc diffusion assay; type: functional; details: F9251, 168 h, read-out: DIZ; method in brief: as §5
[17] = tested on: Escherichia coli; experiment: Inhibition of Escherichia coli DNA gyrase-mediated formation of supercoiled form of pUC19 at 1 to 100 ug/mL by gel electrophoresis
Method in brief: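 Relaxed circular pUC19 was incubated with purified E. coli DNA gyrase and compound for 1 h at 37 °C. Relaxed and supercoiled DNA were resolved and quantified by gel electrophoresis.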

[18] = tested on: Bartonella vinsonii; experiment: Antibacterial activity against Bartonella vinsonii ATCC VR152 at 20 ug per disc after 7 days by Kirby-Bauer disc diffusion assay; type: functional; details: ATCC VR152, 168 h, read-out: DIZ; method in brief: as §5
[19] = Antibacterial activity against Bartonella henselae ATCC 49882 after 7 days by agar dilution method; type: functional, Bartonella henselae str. Houston-1; details: ATCC 49882, 168 h
Method in brief: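 Agar dilution on chocolate agar containing compound at 10.0, 1.0 and 0.1 µg/ml, with 2-fold steps at and below 1.0 µg/ml for compounds active there. Controls were DMSO-only and drug-free plates. 25 µl of a McFarland 2.0 suspension in heart infusion broth was spotted and incubated 7 days at 37 °C in 5% CO2. Growth was scored +/− on duplicate plates; triplicate results were averaged.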

[20] = tested on: Bartonella henselae; experiment: Antibacterial activity against Bartonella henselae infected in african green monkey Vero cells by immunofluorescence staining; type: functional

## CC(=O)N1CCN(c2cc3c(cc2F)c(=O)c(C(=O)O)cn3C2CC2)CC1
[1]
  Activity: 54%
[2]
  CFU/ml: 90
[3]
  zone of inhibition at 50 µg/disc: 24 mm
[4]
  zone of inhibition at 50 µg/disc: 89 mm
[5]
  CFU/ml: 0
[6]
  CFU/ml: 101
[7]
  MIC: > 100 µg/mL
[8]
  zone of inhibition at 20 µg/disc: 52 mm
[9]
  zone of inhibition at 20 µg/disc: 6 mm
[10]
  MIC: 10 µg/mL (≈ 26.8 µM)
[11]
  Activity: <=10%
[12]
  MIC: 10 µg/mL (≈ 26.8 µM)
[13]
  zone of inhibition at 50 µg/disc: 60 mm
[14]
  zone of inhibition at 50 µg/disc: 48 mm
[15]
  CFU/ml: 41
[16]
  zone of inhibition at 20 µg/disc: 58 mm
[17]
  gyrase inhibition (active/inactive): Active

## CCCCCCCCCC(=O)N1CCN(c2cc3c(cc2F)c(=O)c(C(=O)O)cn3C2CC2)CC1
[2]
  Activity: inactive
[3]
  zone of inhibition at 50 µg/disc: 34 mm
[4]
  zone of inhibition at 50 µg/disc: 6 mm
[5]
  Activity: inactive
[6]
  Activity: inactive
[7]
  MIC: > 100 µg/mL
[8]
  zone of inhibition at 20 µg/disc: 10 mm
[9]
  zone of inhibition at 20 µg/disc: 11 mm
[10]
  MIC: 10 µg/mL (≈ 20.6 µM)
[18]
  zone of inhibition at 20 µg/disc: 9 mm
[12]
  MIC: 10 µg/mL (≈ 20.6 µM)
[13]
  zone of inhibition at 50 µg/disc: 6 mm
[19]
  MIC: 5 µg/mL (≈ 10.3 µM)
[14]
  zone of inhibition at 50 µg/disc: 6 mm
[15]
  Activity: inactive
[16]
  zone of inhibition at 20 µg/disc: 9 mm

## C[C@@H]1CN(c2c(F)c(N)c3c(=O)c(C(=O)O)cn(C4CC4)c3c2F)C[C@H](C)N1 [SPARFLOXACIN]
[20]
  MIC: 6.4 µg/mL (≈ 16.3 µM)

## CC1COc2c(N3CCN(C)CC3)c(F)cc3c(=O)c(C(=O)O)cn1c23 (centres undefined) [OFLOXACIN]
[20]
  MIC: 5.6 µg/mL (≈ 15.5 µM)

## CC(C)CC(=O)N1CCN(c2cc3c(cc2F)c(=O)c(C(=O)O)cn3C2CC2)CC1
[1]
  Activity: 32%
[3]
  zone of inhibition at 50 µg/disc: 28 mm
[4]
  zone of inhibition at 50 µg/disc: 70 mm
[7]
  MIC: > 100 µg/mL
[8]
  zone of inhibition at 20 µg/disc: 62 mm
[9]
  zone of inhibition at 20 µg/disc: 36 mm
[10]
  MIC: > 100 µg/mL
[11]
  Activity: <=10%
[18]
  zone of inhibition at 20 µg/disc: 40 mm
[12]
  MIC: > 100 µg/mL
[13]
  zone of inhibition at 50 µg/disc: 36 mm
[19]
  MIC: 0.2 µg/mL (≈ 0.481 µM)
[14]
  zone of inhibition at 50 µg/disc: 32 mm
[16]
  zone of inhibition at 20 µg/disc: 37 mm

## O=C(O)c1cn(C2CC2)c2cc(N3CCNCC3)c(F)cc2c1=O [CIPROFLOXACIN]
[20]
  MIC: 15.2 µg/mL (≈ 45.9 µM)
[3]
  zone of inhibition at 50 µg/disc: 6 mm
[4]
  zone of inhibition at 50 µg/disc: 42 mm
[5]
  CFU/ml: 551
[8]
  zone of inhibition at 20 µg/disc: 56 mm
[9]
  zone of inhibition at 20 µg/disc: 6 mm
[10]
  MIC: 15 µg/mL (≈ 45.3 µM)
[11]
  Activity: <=10%
[18]
  zone of inhibition at 20 µg/disc: 58 mm
[12]
  MIC: 10 µg/mL (≈ 30.2 µM)
[13]
  zone of inhibition at 50 µg/disc: 43 mm
[19]
  MIC: 0.5 µg/mL (≈ 1.51 µM)
[14]
  zone of inhibition at 50 µg/disc: 31 mm
[16]
  zone of inhibition at 20 µg/disc: 58 mm

## C[C@H]1COc2c(N3CCN(C)CC3)c(F)cc3c(=O)c(C(=O)O)cn1c23.C[C@H]1COc2c(N3CCN(C)CC3)c(F)cc3c(=O)c(C(=O)O)cn1c23.O [LEVOFLOXACIN]
[20]
  MIC: 0.84 µg/mL

## CCC(=O)N1CCN(c2cc3c(cc2F)c(=O)c(C(=O)O)cn3C2CC2)CC1
[3]
  zone of inhibition at 50 µg/disc: 20 mm
[4]
  zone of inhibition at 50 µg/disc: 86 mm
[5]
  CFU/ml: 0
[7]
  MIC: > 100 µg/mL
[8]
  zone of inhibition at 20 µg/disc: 56 mm
[9]
  zone of inhibition at 20 µg/disc: 58 mm
[10]
  MIC: > 100 µg/mL
[11]
  Activity: <=10%
[18]
  zone of inhibition at 20 µg/disc: 60 mm
[12]
  MIC: 40 µg/mL (≈ 103 µM)
[13]
  zone of inhibition at 50 µg/disc: 57 mm
[19]
  MIC: 0.5 µg/mL (≈ 1.29 µM)
[14]
  zone of inhibition at 50 µg/disc: 46 mm
[16]
  zone of inhibition at 20 µg/disc: 57 mm
[17]
  gyrase inhibition (active/inactive): Active

## CCC(C)(C)C(=O)N1CCN(c2cc3c(cc2F)c(=O)c(C(=O)O)cn3C2CC2)CC1
[1]
  Activity: 54%
[3]
  zone of inhibition at 50 µg/disc: 31 mm
[4]
  zone of inhibition at 50 µg/disc: 57 mm
[7]
  MIC: > 100 µg/mL
[8]
  zone of inhibition at 20 µg/disc: 41 mm
[9]
  zone of inhibition at 20 µg/disc: 27 mm
[10]
  MIC: 1 µg/mL (≈ 2.33 µM)
[11]
  Activity: <=10%
[18]
  zone of inhibition at 20 µg/disc: 33 mm
[12]
  MIC: 5 µg/mL (≈ 11.6 µM)
[13]
  zone of inhibition at 50 µg/disc: 38 mm
[19]
  MIC: 0.5 µg/mL (≈ 1.16 µM)
[14]
  zone of inhibition at 50 µg/disc: 45 mm
[16]
  zone of inhibition at 20 µg/disc: 32 mm

## CCCC(C)C(=O)N1CCN(c2cc3c(cc2F)c(=O)c(C(=O)O)cn3C2CC2)CC1 (centres undefined)
[2]
  Activity: inactive
[3]
  zone of inhibition at 50 µg/disc: 33 mm
[4]
  zone of inhibition at 50 µg/disc: 67 mm
[5]
  CFU/ml: 0
[6]
  CFU/ml: 4
[7]
  MIC: > 100 µg/mL
[8]
  zone of inhibition at 20 µg/disc: 37 mm
[9]
  zone of inhibition at 20 µg/disc: 24 mm
[10]
  MIC: 1 µg/mL (≈ 2.33 µM)
[18]
  zone of inhibition at 20 µg/disc: 30 mm
[12]
  MIC: 10 µg/mL (≈ 23.3 µM)
[13]
  zone of inhibition at 50 µg/disc: 33 mm
[19]
  MIC: 0.8 µg/mL (≈ 1.86 µM)
[14]
  zone of inhibition at 50 µg/disc: 33 mm
[15]
  CFU/ml: 7
[16]
  zone of inhibition at 20 µg/disc: 32 mm
